Published values of several laboratories.
CDK2 with cyclin E1: Cyclin-dependent kinase 2, with cyclin E1 (CDK2, Homo sapiens, UniProt P24941)
CTSB: Cathepsin B (CTSB, Homo sapiens, UniProt P07858)

COc1c(-c2ccc3c(c2)OCO3)oc2c(ccc3occc32)c1=O — IC50 (CDK2 with cyclin E1; enzyme activity, inhibitor, ADP detection): > 100 µM
CC(C)[C@H](NC(=O)[C@H](CCCNC(=N)N)NC(=O)N[C@@H](Cc1ccccc1)C(=O)O)C(=O)N[C@H](C=O)CCCNC(=N)N — IC50 (CTSB; enzyme activity, inhibitor, fluorescence; pH 5.5): 0.00822 µM
O=c1c2ccccc2[nH]c(=S)n1-c1ccccc1 — IC50 (CTSB; enzyme activity, inhibitor): 76.7 µM
CC1=NCCc2c1[nH]c1cc(O)ccc21 — IC50 (Receptor-type tyrosine-protein phosphatase C (PTPRC, Homo sapiens, UniProt P08575); enzyme activity, inhibitor, fluorescence): 14 µM
COCCn1c2nc(=O)n(-c3ccccc3)c(=O)c-2nc2ccccc21 — IC50 (Genome polyprotein, methyltransferase (ZIKV, UniProt A0A024B7W1); enzyme activity, inhibitor, TR-FRET): 6.8 µM
C[C@@H]1O[C@@H](OC[C@H]2O[C@@H](Oc3c(-c4ccc(O)c(O)c4)oc4cc(O)cc(O)c4c3=O)[C@H](O)[C@@H](O)[C@@H]2O)[C@H](O)[C@H](O)[C@H]1O — IC50 (Genome polyprotein, protease (ZIKV, UniProt A0A024B7W1); enzyme activity, inhibitor, FRET; pH 7): 104 µM
Nc1ncnc2c1ncn2[C@@H]1O[C@H](COP(=O)(O)OP(=O)(O)OP(=O)(O)O)[C@@H](O)[C@H]1O — IC50 (Heat shock cognate 71 kDa protein (HSPA8, Homo sapiens, UniProt P11142); ligand displacement, FP): 0.2 µM
CC(C)C[C@H]1C(=O)N2CCC[C@H]2[C@]2(O)O[C@](NC(=O)[C@@H]3C=C4c5cccc6[nH]c(Br)c(c56)C[C@H]4N(C)C3)(C(C)C)C(=O)N12 — IC50 (5-hydroxytryptamine receptor 7 (HTR7, Homo sapiens, UniProt P34969); cAMP, antagonist): 0.08 µM
C[C@H](N)Cn1ncc2ccc3c(c21)CCCO3 — IC50 (5-hydroxytryptamine receptor 6 (HTR6, Homo sapiens, UniProt P50406); ligand displacement, radioligand): 19.6 µM
O=c1cc(-c2ccccc2)oc2c1ccc1occc12 — IC50 (CDK2 with cyclin E1; enzyme activity, inhibitor, ADP detection): 7.9 µM
CCCCCCCCCCCCCCCCOC[C@H](COP(=O)([O-])OCC[N+](C)(C)C)OC(C)=O — IC50 (Platelet-activating factor receptor (PTAFR, Homo sapiens, UniProt P25105); ligand displacement, radioligand): 0.00025 µM
C[C@H]1COCCN1c1nc(NCc2cccnc2C(F)(F)F)c2cccnc2n1 — IC50 (Sodium channel protein type 5 subunit alpha (SCN5A, Homo sapiens, UniProt Q14524); ion current, inhibitor): > 33 µM
N=C1CCCN1Cc1[nH]c(=O)[nH]c(=O)c1Br — IC50 (Thymidine phosphorylase (Homo sapiens, UniProt P19971); enzyme activity, inhibitor): 0.0027 µM
CCCCCCCCCCCCCC(=O)O[C@@H]1[C@@H](C)[C@@]2(O)[C@@H](C=C(CO)C[C@]3(O)C(=O)C(C)=C[C@@H]23)[C@@H]2C(C)(C)[C@]12OC(C)=O — IC50 (Proteinase-activated receptor 1 (F2R, Homo sapiens, UniProt P25116); calcium signal, antagonist): 0.00747 µM
N#Cc1cc(F)cc(NS(=O)(=O)c2ccc(S(=O)(=O)F)c3c2CCCC3)c1 — IC50 (RALB (Homo sapiens, UniProt P11234, Y82F); cell-free assay, inhibitor, fluorescence): 69 µM
